# In paper PMC8123931 (Nature chemical biology, 2020):
# Where two headings read alike, the source gives them in different places.
# Assays:
# EGFR L858R/T790M/C797S [1] = target: T1, EGFR L858R/T790M/C797S (Homo sapiens, UniProt P00533, C797S/L858R/T790M); assay: MaMTH-DS assay and screen, EGFR L858R/T790M/C797S bait with Shc1 prey; format: cell-based
# EGFR L858R/T790M/C797S [2] = target: T1, EGFR L858R/T790M/C797S; assay: In vitro kinase assay, recombinant kinase domain; format: biochemical
# EGFR ex19del/T790M/C797S = EGFR ex19del/T790M/C797S (Homo sapiens, UniProt P00533, C797S/DEL746-750/T790M); assay: In vitro kinase assay, recombinant kinase domain; format: biochemical
# [3] = target: purified pig brain tubulin (Sus scrofa, UniProt P02550+P02554); assay: In vitro microtubule dynamics assay with mCherry-EB3; format: biochemical
# Sequence of purified pig brain tubulin (P02550 whole entry): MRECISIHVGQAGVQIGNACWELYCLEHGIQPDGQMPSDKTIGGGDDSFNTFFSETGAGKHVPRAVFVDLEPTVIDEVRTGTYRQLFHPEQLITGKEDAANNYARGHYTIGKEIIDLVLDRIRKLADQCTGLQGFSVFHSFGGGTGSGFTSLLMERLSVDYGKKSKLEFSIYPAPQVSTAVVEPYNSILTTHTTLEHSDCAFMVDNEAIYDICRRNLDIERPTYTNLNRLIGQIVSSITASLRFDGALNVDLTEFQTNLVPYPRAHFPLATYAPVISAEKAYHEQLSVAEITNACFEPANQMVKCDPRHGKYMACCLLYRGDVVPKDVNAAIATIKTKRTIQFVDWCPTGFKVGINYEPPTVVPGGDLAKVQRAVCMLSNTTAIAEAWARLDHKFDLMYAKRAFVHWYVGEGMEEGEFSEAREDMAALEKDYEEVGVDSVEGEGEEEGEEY
# Sequence of purified pig brain tubulin (P02554 whole entry): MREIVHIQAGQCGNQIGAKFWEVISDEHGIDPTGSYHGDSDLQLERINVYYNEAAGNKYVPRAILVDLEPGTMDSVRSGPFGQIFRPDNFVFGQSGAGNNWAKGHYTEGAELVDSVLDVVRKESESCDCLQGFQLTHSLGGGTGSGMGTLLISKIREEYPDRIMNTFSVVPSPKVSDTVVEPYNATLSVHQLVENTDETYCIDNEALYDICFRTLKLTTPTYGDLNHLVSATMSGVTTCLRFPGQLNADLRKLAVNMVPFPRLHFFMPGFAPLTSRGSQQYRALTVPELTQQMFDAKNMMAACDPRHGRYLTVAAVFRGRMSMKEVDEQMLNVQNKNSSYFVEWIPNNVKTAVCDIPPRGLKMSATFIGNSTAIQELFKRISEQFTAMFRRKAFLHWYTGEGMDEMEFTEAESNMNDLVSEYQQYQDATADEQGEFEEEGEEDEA
# EGFR L858R/T790M/C797S [4] = target: T1, EGFR L858R/T790M/C797S; assay: MaMTH-DS assay, EGFR L858R/T790M/C797S bait with CrkII and Hsp90; format: cell-based
# MaMTH stable bait cells = assay: Reporter cell viability; format: cell-based; conditions: ALK bait cells
# In short: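 MaMTH stable bait cells seeded at 10,000 cells/well in 96-well plates. Next day treated across a dose range of test compound, with 0.5 μg/mL tetracycline to induce bait expression. Viability measured by CellTiter-Glo luminescence after 72 h of drug exposure.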
# ALK = ALK (Homo sapiens, UniProt Q9UM73); conditions: dose response
# Sequence of ALK (Q9UM73 19-1620): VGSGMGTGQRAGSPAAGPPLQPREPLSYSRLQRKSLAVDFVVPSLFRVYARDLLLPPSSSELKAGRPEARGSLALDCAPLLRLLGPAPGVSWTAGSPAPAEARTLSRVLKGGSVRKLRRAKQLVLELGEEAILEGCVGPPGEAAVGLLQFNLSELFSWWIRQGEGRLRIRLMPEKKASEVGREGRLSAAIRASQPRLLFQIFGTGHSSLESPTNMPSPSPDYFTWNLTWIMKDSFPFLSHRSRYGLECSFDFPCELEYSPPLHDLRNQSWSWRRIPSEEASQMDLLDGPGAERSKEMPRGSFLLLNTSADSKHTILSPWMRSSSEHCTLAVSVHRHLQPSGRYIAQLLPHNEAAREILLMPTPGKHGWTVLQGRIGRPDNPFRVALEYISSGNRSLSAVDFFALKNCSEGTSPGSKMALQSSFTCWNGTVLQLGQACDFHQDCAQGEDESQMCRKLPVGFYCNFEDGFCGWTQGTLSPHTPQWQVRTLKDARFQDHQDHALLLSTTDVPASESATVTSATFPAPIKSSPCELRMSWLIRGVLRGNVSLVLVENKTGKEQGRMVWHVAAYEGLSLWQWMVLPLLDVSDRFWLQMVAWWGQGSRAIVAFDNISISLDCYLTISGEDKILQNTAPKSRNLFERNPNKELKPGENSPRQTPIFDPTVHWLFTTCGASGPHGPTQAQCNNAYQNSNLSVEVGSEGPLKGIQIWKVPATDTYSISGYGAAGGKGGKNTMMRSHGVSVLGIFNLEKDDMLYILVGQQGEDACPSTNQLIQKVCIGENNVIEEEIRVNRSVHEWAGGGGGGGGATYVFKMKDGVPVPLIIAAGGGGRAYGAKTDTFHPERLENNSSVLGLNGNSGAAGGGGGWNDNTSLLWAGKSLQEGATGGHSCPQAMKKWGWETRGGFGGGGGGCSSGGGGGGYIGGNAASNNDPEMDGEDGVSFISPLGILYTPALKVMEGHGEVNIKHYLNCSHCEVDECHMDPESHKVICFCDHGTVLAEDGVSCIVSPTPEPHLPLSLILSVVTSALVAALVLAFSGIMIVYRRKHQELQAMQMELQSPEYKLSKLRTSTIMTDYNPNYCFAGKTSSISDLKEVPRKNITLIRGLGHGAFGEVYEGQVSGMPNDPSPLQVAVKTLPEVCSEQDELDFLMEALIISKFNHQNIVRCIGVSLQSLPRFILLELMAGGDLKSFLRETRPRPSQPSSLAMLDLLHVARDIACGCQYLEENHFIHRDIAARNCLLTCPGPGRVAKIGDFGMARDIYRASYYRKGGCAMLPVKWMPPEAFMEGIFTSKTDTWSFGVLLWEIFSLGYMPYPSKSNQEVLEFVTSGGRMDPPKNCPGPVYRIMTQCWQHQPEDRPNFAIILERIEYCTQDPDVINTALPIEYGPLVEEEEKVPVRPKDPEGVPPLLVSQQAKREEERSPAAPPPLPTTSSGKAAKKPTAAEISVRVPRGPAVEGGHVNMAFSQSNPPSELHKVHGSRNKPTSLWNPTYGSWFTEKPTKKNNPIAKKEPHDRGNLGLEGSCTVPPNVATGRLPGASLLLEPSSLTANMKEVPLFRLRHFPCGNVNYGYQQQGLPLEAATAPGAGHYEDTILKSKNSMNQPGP
# [5] = system: RTK bait (MET, FGFR4, AXL, ALK, EGFR); conditions: ALK bait
SMILES,interaction of Shc1 with EGFR L858R/T790M/C797S (in words) (EGFR L858R/T790M/C797S [1]),interaction of Shc1 with EGFR L858R/T790M/C797S (in words) (EGFR L858R/T790M/C797S [1]; listed as ChemBridge compound 5213777),inhibition of kinase activity of EGFR triple-mutant protein (EGFR L858R/T790M/C797S [2]),inhibition of kinase activity of EGFR triple-mutant protein (EGFR ex19del/T790M/C797S),"microtubule dynamics (growth rate, time, catastrophe frequency) [3]",interaction of CrkII with EGFR L858R/T790M/C797S (EGFR L858R/T790M/C797S [4]),interaction of Hsp90 with EGFR L858R/T790M/C797S (EGFR L858R/T790M/C797S [4]),reporter cell viability (MaMTH stable bait cells),ALK activity (interaction with Shc1) (ALK),bait expression level [5]
"CCN(CC)c1ccc2cc(-c3nc4ccccc4o3)c(=O)oc2c1 [EMI1, 3-(1,3-benzoxazol-2-yl)-7-(diethylamino)-2H-chromen-2-one]",potently reducing the interaction of EGFR triple mutant with Shc1,"robust, dose-dependent inhibition",no inhibition of the kinase activity,no inhibition of the kinase activity,"reduced microtubule growth rate and time, while increasing catastrophe frequency",inhibited interaction of both proteins with EGFR at a level similar to that observed with Shc1,inhibited interaction of both proteins with EGFR at a level similar to that observed with Shc1,,,
COc1cc(N2CCC(N3CCN(C)CC3)CC2)ccc1Nc1ncc(Cl)c(Nc2ccccc2P(C)(C)=O)n1 [brigatinib],,,,,,,,cell viability was unaffected,"strongly reduced, in a dose-dependent manner",not altered by compound
